≈ marks a conversion by molar mass, not a printed value.
System: Escherichia coli
Assay: Anti-bacterial activity was tested against Gram-negative EC-1 bacterium
Format: functional
How it was run: (§1)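 Standard microtitration MIC determination (µg/mL) against four representative Gram-negative and Gram-positive bacterial strains.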

Structure (SMILES) | MIC
CCN1CCN(c2cc3c(cc2F)c(=O)c(C(=O)O)cn3C(C)C)CC1 | 1.6 µg/mL (≈ 4.43 µM)
CC1(CN)CCN(c2cc3c(cc2F)c(=O)c(C(=O)O)cn3C2CC2)C1 (centres undefined) | 0.4 µg/mL (≈ 1.11 µM)
CCN1CCN(c2cc3c(cc2F)c(=O)c(C(=O)O)cn3C2CC2)CC1 [ENROFLOXACIN] | 0.05 µg/mL (≈ 0.139 µM)
CCn1cc(C(=O)O)c(=O)c2cc(F)c(N3CCNCC3)cc21 [NORFLOXACIN] | 0.1 µg/mL (≈ 0.313 µM)
C[C@@H]1CN(c2c(F)c(N)c3c(=O)c(C(=O)O)cn(C4CC4)c3c2F)C[C@H](C)N1 [SPARFLOXACIN] | 0.025 µg/mL (≈ 0.0637 µM)

Further lines, results first:

MIC | Structure (SMILES)
0.4 µg/mL (≈ 1.03 µM) | CC(C)NCC1CCN(c2cc3c(cc2F)c(=O)c(C(=O)O)cn3C2CC2)C1 (centres undefined)
0.03 µg/mL (≈ 0.0744 µM) | NC1CCN(c2cc3c(cc2F)c(=O)c(C(=O)O)cn3-c2ccc(F)cc2F)C1 (centres undefined)
0.4 µg/mL (≈ 0.927 µM) | CC1CN(c2cc3c(cc2F)c(=O)c(C(=O)O)cn3-c2ccc(F)cc2F)CC(C)N1 (centres undefined)
0.1 µg/mL (≈ 0.24 µM) | CC1CN(c2cc3c(cc2F)c(=O)c(C(=O)O)cn3-c2ccc(F)cc2F)CCN1 (centres undefined) [TEMAFLOXACIN]

System: Mycolicibacterium fortuitum
Assay: Anti-bacterial activity tested against Mycobacterium fortuitum (ATCG 6841)
Format: functional

Structure (SMILES) | MIC
CCN1CCN(c2cc3c(cc2F)c(=O)c(C(=O)O)cn3C(C)C)CC1 | 1 µg/mL (≈ 2.77 µM)
CC1(CN)CCN(c2cc3c(cc2F)c(=O)c(C(=O)O)cn3C2CC2)C1 (centres undefined) | < 0.03 µg/mL
CCN1CCN(c2cc3c(cc2F)c(=O)c(C(=O)O)cn3C2CC2)CC1 [ENROFLOXACIN] | 0.06 µg/mL (≈ 0.167 µM)
CCn1cc(C(=O)O)c(=O)c2cc(F)c(N3CCNCC3)cc21 [NORFLOXACIN] | 0.5 µg/mL (≈ 1.57 µM)
C[C@@H]1CN(c2c(F)c(N)c3c(=O)c(C(=O)O)cn(C4CC4)c3c2F)C[C@H](C)N1 [SPARFLOXACIN] | 0.06 µg/mL (≈ 0.153 µM)

Now from value to compound:

MIC | Structure (SMILES)
0.25 µg/mL (≈ 0.645 µM) | CC(C)NCC1CCN(c2cc3c(cc2F)c(=O)c(C(=O)O)cn3C2CC2)C1 (centres undefined)
0.13 µg/mL (≈ 0.322 µM) | NC1CCN(c2cc3c(cc2F)c(=O)c(C(=O)O)cn3-c2ccc(F)cc2F)C1 (centres undefined)
0.25 µg/mL (≈ 0.579 µM) | CC1CN(c2cc3c(cc2F)c(=O)c(C(=O)O)cn3-c2ccc(F)cc2F)CC(C)N1 (centres undefined)
0.13 µg/mL (≈ 0.311 µM) | CC1CN(c2cc3c(cc2F)c(=O)c(C(=O)O)cn3-c2ccc(F)cc2F)CCN1 (centres undefined) [TEMAFLOXACIN]

System: Mycolicibacterium smegmatis
Assay: Anti-bacterial activity tested against Mycobacterium smegmatis (ATCG 19420)
Format: functional

Structure (SMILES) | MIC
CCN1CCN(c2cc3c(cc2F)c(=O)c(C(=O)O)cn3C(C)C)CC1 | 4 µg/mL (≈ 11.1 µM)
CC1(CN)CCN(c2cc3c(cc2F)c(=O)c(C(=O)O)cn3C2CC2)C1 (centres undefined) | 0.06 µg/mL (≈ 0.167 µM)
CCN1CCN(c2cc3c(cc2F)c(=O)c(C(=O)O)cn3C2CC2)CC1 [ENROFLOXACIN] | 0.13 µg/mL (≈ 0.362 µM)
CCn1cc(C(=O)O)c(=O)c2cc(F)c(N3CCNCC3)cc21 [NORFLOXACIN] | 2 µg/mL (≈ 6.26 µM)
C[C@@H]1CN(c2c(F)c(N)c3c(=O)c(C(=O)O)cn(C4CC4)c3c2F)C[C@H](C)N1 [SPARFLOXACIN] | 0.13 µg/mL (≈ 0.331 µM)

Now from value to compound:

MIC | Structure (SMILES)
0.5 µg/mL (≈ 1.29 µM) | CC(C)NCC1CCN(c2cc3c(cc2F)c(=O)c(C(=O)O)cn3C2CC2)C1 (centres undefined)
0.13 µg/mL (≈ 0.322 µM) | NC1CCN(c2cc3c(cc2F)c(=O)c(C(=O)O)cn3-c2ccc(F)cc2F)C1 (centres undefined)
0.5 µg/mL (≈ 1.16 µM) | CC1CN(c2cc3c(cc2F)c(=O)c(C(=O)O)cn3-c2ccc(F)cc2F)CC(C)N1 (centres undefined)
0.5 µg/mL (≈ 1.2 µM) | CC1CN(c2cc3c(cc2F)c(=O)c(C(=O)O)cn3-c2ccc(F)cc2F)CCN1 (centres undefined) [TEMAFLOXACIN]

System: Pseudomonas aeruginosa
Assay: Anti-bacterial activity tested against Gram-negative PA-7 bacterium
Format: functional
How it was run: as §1

Structure (SMILES) | MIC
CCN1CCN(c2cc3c(cc2F)c(=O)c(C(=O)O)cn3C(C)C)CC1 | > 3.1 µg/mL
CC1(CN)CCN(c2cc3c(cc2F)c(=O)c(C(=O)O)cn3C2CC2)C1 (centres undefined) | 0.4 µg/mL (≈ 1.11 µM)
CCN1CCN(c2cc3c(cc2F)c(=O)c(C(=O)O)cn3C2CC2)CC1 [ENROFLOXACIN] | 0.8 µg/mL (≈ 2.23 µM)
CCn1cc(C(=O)O)c(=O)c2cc(F)c(N3CCNCC3)cc21 [NORFLOXACIN] | 0.8 µg/mL (≈ 2.51 µM)
C[C@@H]1CN(c2c(F)c(N)c3c(=O)c(C(=O)O)cn(C4CC4)c3c2F)C[C@H](C)N1 [SPARFLOXACIN] | 0.8 µg/mL (≈ 2.04 µM)

More lines, now with the values ahead:

MIC | Structure (SMILES)
3.1 µg/mL (≈ 8 µM) | CC(C)NCC1CCN(c2cc3c(cc2F)c(=O)c(C(=O)O)cn3C2CC2)C1 (centres undefined)
0.2 µg/mL (≈ 0.496 µM) | NC1CCN(c2cc3c(cc2F)c(=O)c(C(=O)O)cn3-c2ccc(F)cc2F)C1 (centres undefined)
0.8 µg/mL (≈ 1.85 µM) | CC1CN(c2cc3c(cc2F)c(=O)c(C(=O)O)cn3-c2ccc(F)cc2F)CC(C)N1 (centres undefined)
0.8 µg/mL (≈ 1.92 µM) | CC1CN(c2cc3c(cc2F)c(=O)c(C(=O)O)cn3-c2ccc(F)cc2F)CCN1 (centres undefined) [TEMAFLOXACIN]

System: Staphylococcus aureus
Assay: Anti-bacterial activity was tested against Gram-positive SA-13 bacterium
Format: functional
How it was run: as §1

Structure (SMILES) | MIC
CCN1CCN(c2cc3c(cc2F)c(=O)c(C(=O)O)cn3C(C)C)CC1 | 3.1 µg/mL (≈ 8.58 µM)
CC1(CN)CCN(c2cc3c(cc2F)c(=O)c(C(=O)O)cn3C2CC2)C1 (centres undefined) | 0.1 µg/mL (≈ 0.278 µM)
CCN1CCN(c2cc3c(cc2F)c(=O)c(C(=O)O)cn3C2CC2)CC1 [ENROFLOXACIN] | 0.2 µg/mL (≈ 0.556 µM)
CCn1cc(C(=O)O)c(=O)c2cc(F)c(N3CCNCC3)cc21 [NORFLOXACIN] | 3.1 µg/mL (≈ 9.71 µM)
C[C@@H]1CN(c2c(F)c(N)c3c(=O)c(C(=O)O)cn(C4CC4)c3c2F)C[C@H](C)N1 [SPARFLOXACIN] | 0.05 µg/mL (≈ 0.127 µM)

The remaining lines, values ahead:

MIC | Structure (SMILES)
0.4 µg/mL (≈ 1.03 µM) | CC(C)NCC1CCN(c2cc3c(cc2F)c(=O)c(C(=O)O)cn3C2CC2)C1 (centres undefined)
0.05 µg/mL (≈ 0.124 µM) | NC1CCN(c2cc3c(cc2F)c(=O)c(C(=O)O)cn3-c2ccc(F)cc2F)C1 (centres undefined)
0.4 µg/mL (≈ 0.927 µM) | CC1CN(c2cc3c(cc2F)c(=O)c(C(=O)O)cn3-c2ccc(F)cc2F)CC(C)N1 (centres undefined)
0.4 µg/mL (≈ 0.958 µM) | CC1CN(c2cc3c(cc2F)c(=O)c(C(=O)O)cn3-c2ccc(F)cc2F)CCN1 (centres undefined) [TEMAFLOXACIN]

System: Streptococcus pyogenes
Assay: Anti-bacterial activity tested against Gram-positive SP1-1 bacterium
Format: functional
How it was run: as §1

Structure (SMILES) | MIC
CCN1CCN(c2cc3c(cc2F)c(=O)c(C(=O)O)cn3C(C)C)CC1 | > 3.1 µg/mL
CC1(CN)CCN(c2cc3c(cc2F)c(=O)c(C(=O)O)cn3C2CC2)C1 (centres undefined) | 0.05 µg/mL (≈ 0.139 µM)
CCN1CCN(c2cc3c(cc2F)c(=O)c(C(=O)O)cn3C2CC2)CC1 [ENROFLOXACIN] | 0.8 µg/mL (≈ 2.23 µM)
CCn1cc(C(=O)O)c(=O)c2cc(F)c(N3CCNCC3)cc21 [NORFLOXACIN] | > 3.1 µg/mL
C[C@@H]1CN(c2c(F)c(N)c3c(=O)c(C(=O)O)cn(C4CC4)c3c2F)C[C@H](C)N1 [SPARFLOXACIN] | 0.1 µg/mL (≈ 0.255 µM)

Other lines, results leading:

MIC | Structure (SMILES)
1.6 µg/mL (≈ 4.13 µM) | CC(C)NCC1CCN(c2cc3c(cc2F)c(=O)c(C(=O)O)cn3C2CC2)C1 (centres undefined)
0.1 µg/mL (≈ 0.248 µM) | NC1CCN(c2cc3c(cc2F)c(=O)c(C(=O)O)cn3-c2ccc(F)cc2F)C1 (centres undefined)
0.8 µg/mL (≈ 1.85 µM) | CC1CN(c2cc3c(cc2F)c(=O)c(C(=O)O)cn3-c2ccc(F)cc2F)CC(C)N1 (centres undefined)
0.4 µg/mL (≈ 0.958 µM) | CC1CN(c2cc3c(cc2F)c(=O)c(C(=O)O)cn3-c2ccc(F)cc2F)CCN1 (centres undefined) [TEMAFLOXACIN]

Source: ChEMBL document CHEMBL1129477, “Structure-activity relationships of the quinolone antibacterials against mycobacteria: effect of structural changes at N-1 and C-7” (J Med Chem, 1996)
